Measurements as given in ChEMBL document CHEMBL5724801, “EUbOPEN Chemogenomics Library - Multiplex” (2024).
“And” between values parts separate entries of the source, which are not always exact repeats. Equal entries are not always repeated.

Tested on: U2OS
Assay: Multiplex assay against U2OS
Assay type: toxicity, cell-based
Conditions: human
Summary of the method: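 Cells stained live at seeding with Hoechst33342, BioTracker Green Microtubule Cytoskeleton Dye, MitoTracker Red and Annexin V Alexa Fluor 680 were imaged on a CQ1 microscope at 37°C and 5% CO2 after compound addition. Their classification by CellPathfinder machine-learning gating ran from Hoechst high-intensity objects versus normal cells, to healthy, pyknosed or fragmented nuclei among normal cells, to mitotic or apoptotic among pyknosed cells. Tubulin, mitochondrial-mass and membrane-permeability phenotypes are per cents of healthy-nucleus cells.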

[1] = 12 h, 1 µM, compound concentration 1 uM
[2] = 12 h, 10 µM, compound concentration 10 uM
[3] = 24 h, 1 µM, compound concentration 1 uM
[4] = 24 h, 10 µM, compound concentration 10 uM
[5] = 48 h, 1 µM, compound concentration 1 uM
[6] = 48 h, 10 µM, compound concentration 10 uM

## CN1[C@@H](CC(=O)c2ccccc2)CCC[C@H]1C[C@H](O)c1ccccc1.Cl [LOBELINE HYDROCHLORIDE]
[1]
  Population Apoptotic (%): 43.24% and 34.78%
  Population Fragmented Nuclei (%): 1.42% and 2.51%
  Population Healthy Nuclei (%): 88.07% and 85.93%
  Population Hoechst High Intensity Objects (%): 0%
  Population Membrane Permeable-Phenotype (%): 0.97% and 2.34%
  Population Mitochondria Different-Phenotype (%): 0% and 6.43%
  Population Mitotic Cells (%): 56.76% and 65.22%
  Population Normal (%): 100%
  Population Pyknosed Nuclei (%): 10.51% and 11.56%
  Population Tubulin-Different-Phenotype (%): 0.65% and 0.58%
  Total Cell Count: 352 and 199
[2]
  Population Apoptotic (%): 42.42% and 20%
  Population Fragmented Nuclei (%): 1.15% and 1.84%
  Population Healthy Nuclei (%): 91.26% and 82.82%
  Population Hoechst High Intensity Objects (%): 0%
  Population Membrane Permeable-Phenotype (%): 1.76% and 8.15%
  Population Mitotic Cells (%): 57.58% and 80%
  Population Normal (%): 100%
  Population Pyknosed Nuclei (%): 7.59% and 15.34%
  Population Tubulin-Different-Phenotype (%): 4.03% and 5.19%
  Total Cell Count: 435 and 163
[3]
  Population Apoptotic (%): 44.64% and 46.88%
  Population Fragmented Nuclei (%): 0.81% and 1.97%
  Population Healthy Nuclei (%): 87.88% and 85.43%
  Population Hoechst High Intensity Objects (%): 0%
  Population Membrane Permeable-Phenotype (%): 0.46% and 2.76%
  Population Mitochondria Different-Phenotype (%): 0% and 6.91%
  Population Mitotic Cells (%): 55.36% and 53.12%
  Population Normal (%): 100%
  Population Pyknosed Nuclei (%): 11.31% and 12.6%
  Population Tubulin-Different-Phenotype (%): 0.69% and 0.92%
  Total Cell Count: 495 and 254
[4]
  Population Apoptotic (%): 28.79% and 39.39%
  Population Fragmented Nuclei (%): 0.84% and 0.51%
  Population Healthy Nuclei (%): 88.01% and 82.74%
  Population Hoechst High Intensity Objects (%): 0%
  Population Membrane Permeable-Phenotype (%): 0.96% and 1.23%
  Population Mitotic Cells (%): 71.21% and 60.61%
  Population Normal (%): 100%
  Population Pyknosed Nuclei (%): 11.15% and 16.75%
  Population Tubulin-Different-Phenotype (%): 2.11% and 2.45%
[5]
  Population Apoptotic (%): 42.67% and 32.61%
  Population Fragmented Nuclei (%): 2.46% and 2.85%
  Population Healthy Nuclei (%): 89.17% and 86.22%
  Population Hoechst High Intensity Objects (%): 0%
  Population Membrane Permeable-Phenotype (%): 0.75% and 0.83%
  Population Mitochondria Different-Phenotype (%): 0.13% and 5.79%
  Population Mitotic Cells (%): 57.33% and 67.39%
  Population Normal (%): 100%
  Population Pyknosed Nuclei (%): 8.37% and 10.93%
  Population Tubulin-Different-Phenotype (%): 1.25% and 0.55%
  Total Cell Count: 896 and 421
[6]
  Population Apoptotic (%): 41.41% and 48.72%
  Population Fragmented Nuclei (%): 1.94% and 1.9%
  Population Healthy Nuclei (%): 88.91% and 85.76%
  Population Hoechst High Intensity Objects (%): 0%
  Population Membrane Permeable-Phenotype (%): 1.66% and 1.85%
  Population Mitochondria Different-Phenotype (%): 0.31% and 8.86%
  Population Mitotic Cells (%): 58.59% and 51.28%
  Population Normal (%): 100%
  Population Pyknosed Nuclei (%): 9.15% and 12.34%
  Population Tubulin-Different-Phenotype (%): 1.77% and 2.21%

## C[C@H](NC(=O)CNC(=O)c1cccc(Cl)c1)c1ccccc1
[1]
  Population Apoptotic (%): 78% and 71%
  Population Fragmented Nuclei (%): 26% and 20%
  Population Healthy Nuclei (%): 61% and 68%
  Population Hoechst High Intensity Objects (%): 3%
  Population Membrane Permeable-Phenotype (%): 6% and 8%
  Population Mitochondria Different-Phenotype (%): 4% and 2%
  Population Mitotic Cells (%): 21% and 28%
  Population Normal (%): 96%
  Population Pyknosed Nuclei (%): 12% and 11%
  Population Tubulin-Different-Phenotype (%): 2%
  Total Cell Count: 242 and 124
[2]
  Population Apoptotic (%): 68% and 66%
  Population Fragmented Nuclei (%): 24% and 13%
  Population Healthy Nuclei (%): 63% and 82%
  Population Hoechst High Intensity Objects (%): 2% and 0%
  Population Membrane Permeable-Phenotype (%): 9% and 2%
  Population Mitochondria Different-Phenotype (%): 3%
  Population Mitotic Cells (%): 31% and 33%
  Population Normal (%): 97% and 100%
  Population Pyknosed Nuclei (%): 11% and 4%
  Population Tubulin-Different-Phenotype (%): 4% and 2%
  Total Cell Count: 198 and 150
[3]
  Population Apoptotic (%): 79% and 88%
  Population Fragmented Nuclei (%): 19%
  Population Healthy Nuclei (%): 71% and 69%
  Population Hoechst High Intensity Objects (%): 2%
  Population Membrane Permeable-Phenotype (%): 7% and 4%
  Population Mitochondria Different-Phenotype (%): 2% and 4%
  Population Mitotic Cells (%): 20% and 11%
  Population Normal (%): 97%
  Population Pyknosed Nuclei (%): 8% and 10%
  Population Tubulin-Different-Phenotype (%): 2% and 0%
  Total Cell Count: 275 and 168
[4]
  Population Apoptotic (%): 90% and 71%
  Population Fragmented Nuclei (%): 24% and 12%
  Population Healthy Nuclei (%): 61% and 83%
  Population Hoechst High Intensity Objects (%): 1%
  Population Membrane Permeable-Phenotype (%): 6% and 4%
  Population Mitochondria Different-Phenotype (%): 4% and 2%
  Population Normal (%): 98%
  Population Pyknosed Nuclei (%): 13% and 3%
  Population Tubulin-Different-Phenotype (%): 2% and 3%
  Total Cell Count: 239 and 189
[5]
  Population Apoptotic (%): 74% and 100%
  Population Fragmented Nuclei (%): 18% and 17%
  Population Healthy Nuclei (%): 71% and 70%
  Population Hoechst High Intensity Objects (%): 3% and 2%
  Population Membrane Permeable-Phenotype (%): 6% and 4%
  Population Mitochondria Different-Phenotype (%): 3%
  Population Mitotic Cells (%): 25% and 0%
  Population Normal (%): 96% and 97%
  Population Pyknosed Nuclei (%): 10% and 11%
  Population Tubulin-Different-Phenotype (%): 1% and 2%
  Total Cell Count: 401 and 205
[6]
  Population Apoptotic (%): 81% and 100%
  Population Fragmented Nuclei (%): 19% and 12%
  Population Healthy Nuclei (%): 73% and 80%
  Population Hoechst High Intensity Objects (%): 2% and 1%
  Population Membrane Permeable-Phenotype (%): 6% and 4%
  Population Mitochondria Different-Phenotype (%): 2% and 1%
  Population Mitotic Cells (%): 18% and 0%
  Population Normal (%): 97% and 98%
  Population Pyknosed Nuclei (%): 7%
  Population Tubulin-Different-Phenotype (%): 4% and 1%
  Total Cell Count: 311 and 279

## CC(C)(C)c1cc(C(C)(C)C)c(NC(=O)c2c[nH]c3ccccc3c2=O)cc1O [IVACAFTOR]
[1]
  Population Apoptotic (%): 36.36% and 31.58%
  Population Fragmented Nuclei (%): 1.43% and 1.95%
  Population Healthy Nuclei (%): 92.26% and 85.71%
  Population Hoechst High Intensity Objects (%): 0%
  Population Membrane Permeable-Phenotype (%): 0.62% and 0.76%
  Population Mitochondria Different-Phenotype (%): 0% and 7.58%
  Population Mitotic Cells (%): 63.64% and 68.42%
  Population Normal (%): 100%
  Population Pyknosed Nuclei (%): 6.3% and 12.34%
  Population Tubulin-Different-Phenotype (%): 0.62% and 0%
  Total Cell Count: 349 and 154
[2]
  Population Apoptotic (%): 44.16% and 30.95%
  Population Fragmented Nuclei (%): 2.96% and 8.38%
  Population Healthy Nuclei (%): 74.26% and 66.47%
  Population Hoechst High Intensity Objects (%): 0%
  Population Membrane Permeable-Phenotype (%): 3.59% and 13.51%
  Population Mitotic Cells (%): 55.84% and 69.05%
  Population Normal (%): 100%
  Population Pyknosed Nuclei (%): 22.78% and 25.15%
  Population Tubulin-Different-Phenotype (%): 10.76% and 1.8%
  Total Cell Count: 338 and 167
[3]
  Population Apoptotic (%): 22.95% and 40%
  Population Fragmented Nuclei (%): 1.83% and 3.23%
  Population Healthy Nuclei (%): 85.77% and 86.02%
  Population Hoechst High Intensity Objects (%): 0%
  Population Membrane Permeable-Phenotype (%): 0.24% and 1.88%
  Population Mitochondria Different-Phenotype (%): 0% and 6.88%
  Population Mitotic Cells (%): 77.05% and 60%
  Population Normal (%): 100%
  Population Pyknosed Nuclei (%): 12.4% and 10.75%
  Population Tubulin-Different-Phenotype (%): 0.71% and 0%
  Total Cell Count: 492 and 186
[4]
  Population Apoptotic (%): 51.81% and 29.41%
  Population Fragmented Nuclei (%): 3.33% and 6.94%
  Population Healthy Nuclei (%): 75.38% and 63.58%
  Population Hoechst High Intensity Objects (%): 0%
  Population Mitotic Cells (%): 48.19% and 70.59%
  Population Normal (%): 100%
  Population Pyknosed Nuclei (%): 21.28% and 29.48%
  Population Tubulin-Different-Phenotype (%): 8.84% and 7.27%
  Total Cell Count: 390 and 173
[5]
  Population Apoptotic (%): 47.3% and 42.86%
  Population Fragmented Nuclei (%): 2.51% and 4.1%
  Population Healthy Nuclei (%): 89.07% and 81.57%
  Population Hoechst High Intensity Objects (%): 0%
  Population Membrane Permeable-Phenotype (%): 0.13% and 0.84%
  Population Mitochondria Different-Phenotype (%): 0% and 5.86%
  Population Mitotic Cells (%): 52.7% and 57.14%
  Population Normal (%): 100%
  Population Pyknosed Nuclei (%): 8.43% and 14.33%
  Population Tubulin-Different-Phenotype (%): 0.64% and 1.67%
  Total Cell Count: 878 and 293
[6]
  Population Apoptotic (%): 55% and 62.65%
  Population Healthy Nuclei (%): 75.09% and 44.95%
  Population Hoechst High Intensity Objects (%): 0% and 0.5%
  Population Membrane Permeable-Phenotype (%): 2.72% and 10.11%
  Population Mitotic Cells (%): 45% and 37.35%
  Population Normal (%): 100% and 99.5%
  Population Pyknosed Nuclei (%): 22.3% and 41.92%
  Population Tubulin-Different-Phenotype (%): 11.88% and 16.85%
  Total Cell Count: 538 and 199
